According to the EternaBench riboswitch data:

System: MS2 coat protein
Experiment: apparent Kd, MS2 coat protein; higher = weaker binding; RNA-MaP array; FMN 200 µM where present
Summary of the method: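 Stalled E. coli RNA polymerase produced the designs on Illumina sequencing-chip clusters. SNAP-549-labelled MS2 coat protein was added from 0.7 or 1.5 nM, doubling to 3 µM, without and then with constant ligand, in 100 mM Tris-HCl pH 7.5, 80 mM KCl, 4 mM MgCl2, BSA, DTT, yeast tRNA and Tween-20. The apparent Kd is the median of filtered per-cluster fits of green signal normalised to red-channel RNA signal and control-cluster median Fmax.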

[1] = designed as: OFF switch for flavin mononucleotide, no ligand
[2] = ligand present: flavin mononucleotide, designed as: OFF switch for flavin mononucleotide
[3] = designed as: ON switch for flavin mononucleotide, no ligand
[4] = ligand present: flavin mononucleotide, designed as: ON switch for flavin mononucleotide

Sequence	apparent Kd [1]	apparent Kd [2]	apparent Kd [3]	apparent Kd [4]
GAAUUACAUGAGGAUCACCCAUGUGAGGAUAUCGAUGUAACUAGCAGCGUGCGGGACUCGAGAAGGCACUUGGA	39.1 nM	67.5 nM	–	–
AAGAAGUGAGGAUAUGUAUCAGUAUAGUUGCCUAUACUGAUGUAGAAGGCACAUGAGGAUCACCCAUGUCCUAA	20.8 nM	25 nM	–	–
UAGUAUAAGGGCAUUAAACAUGAGGAUCACCCAUGUACGUUAGAGGAUAUGCAUUACAGUUGAAAGUAGAAGGUUAGAGAAGGG	45.6 nM	50.1 nM	–	–
AAGAAGUGAGGAUAUACAUGAGGAUCACCCAUGUAAAGAAGAAGAGGAGAGAAUAAAGGUAGAAGGCACAAGAA	45.8 nM	46 nM	–	–
GUCAGCUCGUCAGGAUAUACGUCACUGCGUCAGCAGUGUGGUAAGAUCACAUGAGGAUCACCCAUGUAGAAGGGACGAGCUGAU	14.1 nM	291 nM	–	–
ACAUCUAGAGGAUAUACAUGAGUGAUACACGUAUUUCCACUACAUGAGGAUCACCCAUGUAGAAGGCUAGAUGA	50 nM	16.9 nM	–	–
GCACAUGAUACAGGAUAUGUUUUUUAAUUUAUUAUGAGUUAUAUAUUAUUUACAGAAGGGUAUACAUGAGGAUCACCCAUGUGC	40.9 nM	31.4 nM	–	–
CUGAUGUUAGGAUAUCAGGUUGCGCGCGAAGGCGCGCGGCAUGAGAAGGAACAUGAGGAUCACCCAUGUGACGA	39.7 nM	148 nM	–	–
AGCUGACAAGGAUAUACUCGGGAUGCUAGUCGCGCAGAAGCACAUGAGGAUCACCCAUGUAGAAGGUGUCAGAA	158 nM	83.2 nM	–	–
CUUCUGUCAGGAUAUGCGAAUCACCACUAGGUCAGUGGUGAGCAGAAGGGACAUGAGGAUCACCCAUGUAAAGU	37 nM	166 nM	–	–
CUUCAGUGAGGAUAUGGCAUGCGCUGAUAAGCGCUCUCACGCCAGAAGGCACAUGAGGAUCACCCAUGUAAAAC	39.1 nM	152 nM	–	–
AAUUAACAUGAGGAUCACCCAUGUGAGGAUAUGGUAUUAUUUGGACAGUUAUGAUAUACCAGAAGGCACAAAUA	32.6 nM	45.9 nM	–	–
AACUAGUCAGGAUAUACGAACAUGUCAAAAAACAUAAAGGGACAUGAGGAUCACCCAUGUAGAAGGGACUAGCA	177 nM	666 nM	–	–
CGUCGGAGCAGAGGAUAUUACAUGAGGAUCACCCAUGUAUGAACCAAUAGCUGGAAACAGCAAUGUAAGAAGGCUGCUCCGACA	12.8 nM	198 nM	–	–
UUAAUUAUACAAGGAUAUCUAAUGGACUUACGACAAACAUGAGGAUCACCCAUGUAAAUAUAUAAAGAGAAGGUGUAUUUUCAG	–	–	73.5 nM	41.5 nM
GCCAUCGCAUGAGGAUAUGCUCGGGUUUCCCGAGCAGAAGGCAUGUCACAAGACAUGAGGAUCACCCAUGUAGUUAAGAUGGCA	–	–	190 nM	9.98 nM
GGAGCUCCUGACAUGAGGAUCACCCAUGUUCAAUUAUUAAAUCAGGAUAUCGUCUCGAAACGAGACGAGAAGGGAUAUGCUCCU	–	–	5.89 nM	6.2 nM
CUCUUACAUGAGGAUCACCCAUGUGAGGAUAUAGCGGCCUGAUGAGGGAUCAACAUCGCUAGAAGGUACUUGGG	101 nM	106 nM	–	–
AACUCGUCAGGAUAUGCGCGCAGUUACUACGCUUCGCAAUUGCAGAAGGGACAUGAGGAUCACCCAUGUAGAUC	34.6 nM	57.3 nM	–	–
GCAAUAGCAUGAGGAUAUGCUGGAGUUUAGACAGCAGAAGGCAUGUCAUAAGACAUGAGGAUCACCCAUGUAAUUACAAUAGCA	–	–	57.8 nM	10.4 nM
AACCGACAUGAGGAUCACCCAUGUCAGGAUAUGGACUGACAUCGAAAGGAUGGAGGAACCAGAAGGGACUGGGC	37.1 nM	81.6 nM	–	–
UAUAUAUAGUAAGGAUAUGUAUUUAUUUUAUAAACAGAAGGUACUGACAUGAGGAUCACCCAUGUUUUAGUGUGGGCAUGUAGA	89.1 nM	128 nM	–	–
AUCAGCUCGUCAGGAUAUACGUCACUGCGACAGCAGUGUGGUAAGAUCACAUGAGGAUCACCCAUGUAGAAGGGACGAGCUGAU	14.2 nM	297 nM	–	–
GCCAUCGCAUGAGGAUAUGCUCCGGUUUCCGGAGCAGAAGGCGUGUCAUAAGACAUGAGGAUCACCCAUGUAGUUAAGAUGGCA	–	–	246 nM	10.6 nM

Sequence	apparent Kd [1]	apparent Kd [2]	apparent Kd [3]	apparent Kd [4]
UUAUGAGAGCAGGAUAUCUUAUAUUUUUAUUAAAGAGAAGGGCUCACAUGAGGAUCACCCAUGUGGUCCUAGAU	55.9 nM	598 nM	–	–
CCGUGAAGGACAGGAUAUGGACAUGAGGAUCACCCAUGUACAUGGGAAUAUAUACUGAAUUUAUACUAGAAGGGUUACAUAAAU	21.8 nM	19.4 nM	–	–
CCUCAGUAAGGAUAUCAGCUUAGGAGGUUGGUAAUGAGAGCUGAGAAGGUACAUGAGGAUCACCCAUGUUAGUU	30.6 nM	76.4 nM	–	–
CCUCCCUGAGGAUAUCCACCCUCAUACAUGAGGAUCACCCAUGUUCAACCCUGGGUUCCCGGAGAAGGCAGCUUCC	260 nM	263 nM	–	–
AUAAUACAUGAGGAUCACCCAUGUAAUUUAACUUGUAAGAUCAAGGAUAUCAGCUCGUUUAGAGCUGAGAAGGUGAUCACAUGU	–	–	187 nM	292 nM
UUAUUAUAUGUAGGAUAUGCAUAUUACUAUUGUGCAGAAGGACAUGAGGAUCACCCAUGUAUAUUAUUAUUAUAUAUUAUAUAU	15.8 nM	15.7 nM	–	–
ACAUGAGGAUCACCCAUGUUCACAUAGGAUAUUGAUUAUAUUGGAUAUAUUUUUUUUAUAAUACACAAGAAGGAUGCAAGAUGG	–	–	19.3 nM	16.3 nM
ACGGAACAUGAGGAUCACCCAUGUAUCUGAGAUAAGCUCUCGCAGGAUAUUCAGAGAAGCCUAUCGGAGAAGGGUGACAGCAAA	–	–	25.3 nM	15.5 nM
CACGAUCAUGUAGGAUAUAUACUGGAAUACAGUAUAGAAGGACAUGAGGAUCACCCAUGUUAAGUGCCUCCAAGUAAGAUCGUG	17 nM	23 nM	–	–
AUACCACGAGGAUAUCGUCUAUUUUACAUGAGGAUCACCCAUGUUAUCUUUGUAAUGUUUCGAGAAGGCGUGUUUU	34.2 nM	23.9 nM	–	–
AGCUACGUUUCGUAGCAGCUAGGUGAGGAUAUUCAAUUUUUCACAUGAGGAUCACCCAUGUAUGUGAAGAAGGCGCCUAGAAAU	–	–	11.1 nM	4.98 nM
AGUCGGCGAGGAUAUACAUGAGGAUCACCCAUGUGAGAUAGUGCACGCGUACGUGUACGUAGAAGGCGCUGACA	12.1 nM	23.2 nM	–	–
UGCAGACGAGGAUAUGAUUAAUAAUACAUGAGGAUCACCCAUGUAAUACUGAUCUAUGGAUCAGAAGGCGUCUGCU	17.3 nM	14.6 nM	–	–
CAUAUACAGGGAGGAUAUAACAUGAGGAUCACCCAUGUGCAAUCCUCAAUGUUAGAAGGCCCAAUAGAAUCGCAAAAGGCAUCC	8.51 nM	4.96 nM	–	–
GUCCUACAUGAGGAUCACCCAUGUGAGGAUAUGUGGUUAGCUGCUAGGUAGUUAGUAUGCAGAAGGUACGUGAA	14.8 nM	15.5 nM	–	–
GUGGUCAGACAUGAGGAUCACCCAUGUGGAAUAAAUAACACACAGGAUAUCGAAUAUAAAAUAUACGAGAAGGGUGGAUUGGUG	–	–	388 nM	209 nM
CCUGUGGCAUGAGGAUAUGGUCAGCUUUGCUGACCAGAAGGCAUGUCAAUAGACAUGAGGAUCACCCAUGUAGUUAACACAGGA	–	–	535 nM	42.6 nM
UGCAUGCUAGGAUAUACGGGACAUUAGGGUUCGUCGUAUGGACAUGAGGAUCACCCAUGUAGAAGGAGCGUGCU	18.6 nM	44.5 nM	–	–
AUGGACGUCGUAGGAUAUGUAGGAUUCUCCUACAUGAGGAUCACCCAUGUUGACAUGGAGGACGGACAGAAGGACGGUGUCCAU	–	–	13.2 nM	5.31 nM
AUCUACCUAGGAUAUACAUGAGGAUCACCCAUGUACAGUUUCAACUAGGGAAACACACGUAGAAGGAGGUAGAU	13.6 nM	32.6 nM	–	–
GCGUAAUAGGUGUAGCUAGUCGUGCAAGAAGGGUGGUGAACAUGAGGAUCACCCAUGUGGUCAGUACAGGAUAUUGCUAUACGA	–	–	561 nM	162 nM
AAAAACUCAGGAUAUAUUAUGGGACAAUGAAGGAAGAUAAAACAUGAGGAUCACCCAUGUAGAAGGGAGAAAAA	58.5 nM	67.5 nM	–	–
CUCAUGUGAGGAUAUGUGAUCAACCUUCUAUAUAGAUGAUUACAGAAGGCACAUGAGGAUCACCCAUGUAGAUC	23.4 nM	18.3 nM	–	–
GGUCGUCACAUUUACAUGAGGAUCACCCAUGUCGAAAGACAUGAGGAUAUGCAUCCUAAUUGGAUGCAGAAGGCAUGGACGACC	–	–	445 nM	249 nM
